Experimental data published in paper PMC6570502 (Chembiochem : a European journal of chemical biology, 2019).
Where a chain is given by its changes, count along the chain named.

Columns and labels:
Format in all cases: biochemical
KDM4A N198A mutant [1] = biological target: T1, KDM4A N198A mutant (Homo sapiens, UniProt O75164, N198A); experiment: Demethylation of full-length H3Kc9me3 by western blot with H3K9me3 antibody; conditions: in presence of 2KG
T1 sequence (O75164 1-1064 N198A): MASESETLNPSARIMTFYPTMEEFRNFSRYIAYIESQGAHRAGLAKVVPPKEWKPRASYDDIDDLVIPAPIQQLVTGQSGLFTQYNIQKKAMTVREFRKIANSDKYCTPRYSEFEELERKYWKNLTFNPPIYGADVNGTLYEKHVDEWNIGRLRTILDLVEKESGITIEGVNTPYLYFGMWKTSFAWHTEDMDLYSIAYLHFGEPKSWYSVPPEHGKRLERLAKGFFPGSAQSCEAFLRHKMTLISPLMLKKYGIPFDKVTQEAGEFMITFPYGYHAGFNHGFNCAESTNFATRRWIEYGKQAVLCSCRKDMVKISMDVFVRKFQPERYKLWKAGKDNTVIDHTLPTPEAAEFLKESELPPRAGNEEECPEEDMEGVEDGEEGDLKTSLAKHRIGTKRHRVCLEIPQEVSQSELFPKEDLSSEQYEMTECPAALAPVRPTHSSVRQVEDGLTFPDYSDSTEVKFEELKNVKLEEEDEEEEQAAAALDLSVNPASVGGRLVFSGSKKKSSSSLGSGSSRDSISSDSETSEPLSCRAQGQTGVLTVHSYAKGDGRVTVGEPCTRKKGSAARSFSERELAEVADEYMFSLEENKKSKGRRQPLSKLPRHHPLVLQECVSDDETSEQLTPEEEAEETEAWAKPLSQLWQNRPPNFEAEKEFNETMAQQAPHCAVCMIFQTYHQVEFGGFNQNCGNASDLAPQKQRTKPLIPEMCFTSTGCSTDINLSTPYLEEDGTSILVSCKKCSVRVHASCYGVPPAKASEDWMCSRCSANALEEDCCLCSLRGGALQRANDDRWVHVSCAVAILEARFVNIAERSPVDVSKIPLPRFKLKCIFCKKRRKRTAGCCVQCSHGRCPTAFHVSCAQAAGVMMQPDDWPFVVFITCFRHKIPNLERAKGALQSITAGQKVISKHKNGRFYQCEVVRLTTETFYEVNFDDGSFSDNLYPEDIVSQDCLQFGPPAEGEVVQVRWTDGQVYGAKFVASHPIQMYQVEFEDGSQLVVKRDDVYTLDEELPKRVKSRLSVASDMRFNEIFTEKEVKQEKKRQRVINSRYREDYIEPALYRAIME
Procedure, shortened: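 Substrate is full-length histone H3 carrying a trimethyl-lysine analogue at K9 (H3KC9me3), installed chemically by the thialysine approach and verified by ESI-HRMS. The substrate is incubated with the KDM4A N198A mutant. Remaining K9 trimethylation is then detected by western blot with an anti-H3K9me3 antibody.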

wild type KDM4A = biological target: T2, wild type KDM4A (Homo sapiens, UniProt O75164); experiment: MALDI demethylase assay, H3K9me3 substrate peptide, wild type enzyme; conditions: 3 mM compound
T2 sequence (O75164 1-1064): T1 sequence (O75164 1-1064 N198A) with A198N

KDM4A N198A mutant [2] = biological target: T1, KDM4A N198A mutant; experiment: MALDI demethylase assay, H3K9me3 substrate peptide, N198A mutant; conditions: for inhibition of demethylase activity: 100 μM compound, 50 μM 2KG, MALDI-MS; for IC50: MALDI demethylase assay, dose-dependent
KDM4A N198G mutant = biological target: T3, KDM4A N198G mutant (Homo sapiens, UniProt O75164, N198G); experiment: MALDI demethylase assay, H3K9me3 substrate peptide, N198G mutant
T3 sequence (O75164 1-1064 N198G): T1 sequence (O75164 1-1064 N198A) with A198G

inhibition of demethylation of full-length H3Kc9me3 (KDM4A N198A mutant [1]) | inhibition of wild type KDM4A (wild type KDM4A) | inhibition of demethylase activity (KDM4A N198A mutant [2]) | IC50 (KDM4A N198A mutant [2]; N198A mutant) | Hill slope (KDM4A N198A mutant [2]; N198A mutant, dose-response of IC50 experiment) | inhibition of demethylase activity (KDM4A N198G mutant; 100 μM compound, 50 μM 2KG, MALDI-MS) | IC50 (KDM4A N198G mutant; N198G mutant, MALDI demethylase assay) | selectivity over the wild type enzyme (KDM4A N198A mutant [2]; N198A mutant vs wild type KDM4A) | Compound
significantly inhibited | About 50% | significantly inhibited | 139 µM | −1.06 |  |  |  | CCC(NC(=O)C(=O)O)C(=O)O (centres unmarked) [compound 3, ethyl-NOG]
 |  |  |  |  | inhibited | 288 µM |  | CC(C)C[C@H](NC(=O)C(=O)O)C(=O)O [compound 7, leucine-NOG]
 | no more than 30% | significantly inhibited | 80 µM |  |  |  | more than 20 fold | propyl-NOG [compound 5]
